The source of these data is ChEMBL document CHEMBL1136762, “Methoxylation of desazadesferrithiocin analogues: enhanced iron clearing efficiency” (J Med Chem, 2003).

What is called logP is a log measure of how a compound divides between an organic and an aqueous phase.

For series [1], the system named is Monkey. Nature of the series: Iron clearing activity when administered 150 uM/kg orally to Cebus apella Primates (n = 4) [% stool/% urine = 70/30]. It counts as functional.
Series [2] in a line: Partition coefficient (logP). It is filed as physicochemical. The settings on record: octanol/water. In short, it runs like this:
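Shake-flask octanol–water distribution coefficient at pH 7.4 (50 mM TRIS), not corrected for ionization. Quadruplicate samples were shaken overnight with 1-octanol at 22–24 °C and the layers settled 1–2 h before separation. Quantified by UV spectrometry and expressed as the log of the fraction in the octanol layer.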

Series [3] deals with Monkey. In words: Iron clearing activity when administered 150 uM/kg orally to Cebus apella Primates (n = 4) [% stool/% urine = 81/19]. It is filed as functional.
Series [4] has as its system Monkey. In words: Iron clearing activity when administered 150 uM/kg orally to Cebus apella Primates (n = 4) [% stool/% urine = 86/14]. It counts as functional.

On to `COc1ccc(C2=N[C@@](C)(C(=O)O)CS2)c(O)c1`, for which, in the series with Monkey [1], the Efficiency was found to be 24.4%. Besides, in series [2], the logP was -0.7.
In the series on Monkey [1], `CC1(C)SC(c2ccc(O)cc2O)=N[C@H]1C(=O)O` gave an Efficiency of 12.3%. This molecule also displayed a lipophilicity (logP) in series [2] of -0.91.
The molecule `COc1ccc(C2=N[C@@H](C(=O)O)CS2)c(O)c1` gave an Efficiency in the series with Monkey [3] of 16.2%. Besides, in series [2], the logP was -0.89.
Regarding `O=C(O)[C@H]1CSC(c2ccc(O)cc2O)=N1`, the Efficiency in the series with Monkey [1] worked out at 4.2%. Further, in series [2], the logP is -1.33.
With `C[C@]1(C(=O)O)CSC(c2ccc(O)cc2O)=N1` [DEFERITRIN], in the series on Monkey [4], the Efficiency is reported as 13.4%. The log partition coefficient (logP) in series [2] is -1.05.
